Measured values taken from ChEMBL document CHEMBL1275449, “Potent in vitro antifungal activities of naturally occurring acetylenic acids” (Antimicrob Agents Chemother, 2008).
≈ marks a conversion by molar mass, not a printed value. Calls of active or inactive are those of the source. No cut-off for these calls is given here.

Tests used:
[1] = system: Candida tropicalis; test: Antifungal activity against Candida tropicalis ATCC 750 after 48 hrs by CLSI method; type: functional, organism-based; conditions: ATCC 750, 48 h
Outline: (§1)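 Yeast suspensions made from 3-5 colonies off 24-72 h SD agar plates in saline. They were diluted by OD630 standard curve in RPMI 1640 (0.2% dextrose, 0.03% glutamine, 0.165 M MOPS, pH 7.0) to 1.5 × 10³ CFU/ml. Twofold dilutions (11 concentrations, 20% DMSO-saline) run in duplicate. OD530 read before and after 35°C, 48 h. Line values are top test concentrations; no-growth endpoints give MIC/MFC.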

[2] = system: Candida albicans; test: Antifungal activity against Candida albicans ATCC 200955 after 48 hrs by CLSI method; type: functional, organism-based; conditions: ATCC 200955, 48 h
Outline: (§2)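 CLSI broth microdilution. Colonies from 24–72 h SD agar suspended in saline and sized by OD630 standard curve. Inoculum 1.5 × 10³ CFU/ml (final) in RPMI 1640 (0.2% dextrose, 0.03% glutamine, 0.165 M MOPS, pH 7.0). Twofold dilutions (11 levels) from 20% DMSO-saline, in duplicate. 35°C for 48 h, OD530 read before and after. IC50 fitted from % growth. MIC: no detectable growth. MFC: subculture onto SD agar.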

[3] = system: Candida albicans; test: Antifungal activity against Fluconazole resistant Candida albicans isolate 17 at 68.3 uM after 48 hrs by CLSI method; type: functional, organism-based
Outline: (§3)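 Candida in CLSI broth microdilution. Saline colony suspension set to 1.5 × 10³ CFU/ml (final) in MOPS-buffered RPMI 1640, pH 7.0. Test agent given as twofold serial dilutions in 20% DMSO-saline, duplicate wells. 35°C for 48 h. Growth read as OD530 before and after incubation. Percent inhibition scored at the highest test concentration.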

[4] = system: Candida albicans; test: Antifungal activity against Candida albicans ATCC 14053 at 68.3 uM after 48 hrs by CLSI method; type: functional, organism-based
[5] = system: Candida parapsilosis; test: Antifungal activity against Candida parapsilosis ATCC 22019 at 68.3 uM after 48 hrs by CLSI method; type: functional, organism-based; outline: as §1
[6] = system: Candida albicans; test: Antifungal activity against Fluconazole resistant Candida albicans clinical isolate 17 after 48 hrs by CLSI method; type: functional, organism-based; outline: as §2
[7] = system: Pichia kudriavzevii; test: Antifungal activity against Candida krusei ATCC 6258 after 48 hrs by CLSI method; type: functional, organism-based; conditions: ATCC 6258, 48 h
Outline: (§4)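 Candida inocula came from 24–72-h SD agar colonies suspended in saline. They were diluted by OD630 standard curve into RPMI 1640 (0.2% dextrose, 0.03% glutamine, 0.165 M MOPS, pH 7.0) to 1.5 × 10³ CFU/ml. Compounds were run as 11 twofold dilutions in 20% DMSO-saline, in duplicate, at 35°C for 48 h, with OD530 read before and after. Percent growth at the top concentration, IC50, MIC, and MFC (SD agar plating) were derived.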

[8] = system: Candida albicans; test: Antifungal activity against Candida albicans ATCC 14053 after 48 hrs by CLSI method; type: functional, organism-based; conditions: ATCC 14053, 48 h; outline: as §2
[9] = system: Candida albicans; test: Antifungal activity against Candida albicans ATCC 32354 after 48 hrs by CLSI method; type: functional, organism-based; conditions: ATCC 32354, 48 h; outline: as §2
[10] = system: Candida albicans; test: Antifungal activity against Candida albicans ATCC 90028 after 48 hrs by CLSI method; type: functional, organism-based; conditions: ATCC 90028, 48 h; outline: as §2
[11] = system: Aspergillus fumigatus; test: Antifungal activity against Aspergillus fumigatus ATCC 204305 after 48 h by CLSI method; conditions: ATCC 204305, 48 h
[12] = system: Trichophyton rubrum; test: Antifungal activity against Trichophyton rubrum ATCC MYA-4438 at 68.3 uM after 5 days by CLSI method; type: functional, organism-based
[13] = system: Candida albicans; test: Antifungal activity against Candida albicans ATCC 60193 after 48 hrs by CLSI method; type: functional, organism-based; conditions: ATCC 60193, 48 h; outline: as §2
[14] = system: Aspergillus flavus; test: Antifungal activity against Aspergillus flavus ATCC 204304 after 48 h by CLSI method; conditions: ATCC 204304, 48 h
[15] = system: Pichia kudriavzevii; test: Antifungal activity against Candida krusei ATCC 6258 at 68.3 uM after 48 hrs by CLSI method; type: functional, organism-based; outline: as §1
[16] = system: Aspergillus niger; test: Antifungal activity against Aspergillus niger ATCC 16404 at 68.3 uM after 48 hrs by CLSI method; type: functional, organism-based
[17] = system: Candida albicans; test: Antifungal activity against Fluconazole resistant Candida albicans clinical isolate 1 after 48 hrs by CLSI method; type: functional, organism-based; outline: as §2
[18] = system: Candida albicans; test: Antifungal activity against Fluconazole resistant Candida albicans isolate 1 at 68.3 uM after 48 hrs by CLSI method; type: functional, organism-based; outline: as §3
[19] = system: Aspergillus niger; test: Antifungal activity against Aspergillus niger ATCC 16404 after 48 h by CLSI method; conditions: ATCC 16404, 48 h
[20] = system: Aspergillus fumigatus; test: Antifungal activity against Aspergillus fumigatus ATCC 90906 after 48 h by CLSI method; conditions: ATCC 90906, 48 h
[21] = system: Aspergillus fumigatus; test: Antifungal activity against Aspergillus fumigatus ATCC 90906 at 68.3 uM after 48 hrs by CLSI method; type: functional, organism-based
[22] = system: Cryptococcus neoformans; test: Antifungal activity against Cryptococcus neoformans ATCC 90113 after 72 hrs by CLSI method; type: functional, organism-based; conditions: ATCC 90113, 72 h
Outline: (§5)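 SD broth replaced RPMI because growth in RPMI was poor; other CLSI conditions were kept. Inoculum was 1.5 × 10³ CFU/ml from colonies on SD agar, checked by plating. Twofold serial dilutions (11 concentrations) in 20% DMSO-saline were tested in duplicate. OD530 was read before and after incubation at 35°C for 72 h. Percent growth gave IC50; the MIC is the lowest concentration with no detectable growth.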

[23] = system: Candida albicans; test: Antifungal activity against Candida albicans ATCC 200955 at 68.3 uM after 48 hrs by CLSI method; type: functional, organism-based; outline: as §4
[24] = system: Trichophyton mentagrophytes; test: Antifungal activity against Trichophyton mentagrophytes ATCC MYA-4439 by CLSI method; type: functional, organism-based
Outline: (§6)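 Growth scraped from 1- to 6-week-old potato dextrose slants and filtered through Miracloth. Diluted in 5% Alamar blue-RPMI 1640 (MOPS pH 7.0) to 2.7 × 10⁴ CFU/ml. Eleven twofold dilutions in duplicate. Fluorescence at 544 nm excitation/590 nm emission read before and after 35°C, 5 days. IC50 fitted from percent growth. MIC taken as no detectable growth; MFC from clear or blue wells plated on PD agar.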

[25] = system: Candida albicans; test: Antifungal activity against Candida albicans ATCC 60193 at 68.3 uM after 48 hrs by CLSI method; type: functional, organism-based; outline: as §4
[26] = system: Trichophyton rubrum; test: Antifungal activity against Trichophyton rubrum ATCC 10218 by CLSI method; type: functional, organism-based; outline: as §6
[27] = system: Trichophyton rubrum; test: Antifungal activity against Trichophyton rubrum ATCC MYA-4438 by CLSI method; type: functional, organism-based; outline: as §6
[28] = system: Trichophyton mentagrophytes; test: Antifungal activity against Trichophyton mentagrophytes ATCC 9533 by CLSI method; type: functional, organism-based; outline: as §6
[29] = system: Candida tropicalis; test: Antifungal activity against Candida tropicalis ATCC 750 at 68.3 uM after 48 hrs by CLSI method; type: functional, organism-based; outline: as §1
[30] = system: Cryptococcus neoformans; test: Antifungal activity against Cryptococcus neoformans ATCC 66031 after 72 hrs by CLSI method; type: functional, organism-based; conditions: ATCC 66031, 72 h; outline: as §5
[31] = system: Candida albicans; test: Antifungal activity against Candida albicans ATCC 90028 at 68.3 uM after 48 hrs by CLSI method; type: functional, organism-based; outline: as §4
[32] = system: Candida parapsilosis; test: Antifungal activity against Candida parapsilosis ATCC 22019 after 48 hrs by CLSI method; type: functional, organism-based; conditions: Lodderomyces parapsilosis, ATCC 22019, 48 h; outline: as §1
[33] = system: Aspergillus fumigatus; test: Antifungal activity against Aspergillus fumigatus ATCC 204305 at 68.3 uM after 48 hrs by CLSI method; type: functional, organism-based
[34] = system: Candida albicans; test: Antifungal activity against Candida albicans ATCC 32354 at 68.3 uM after 48 hrs by CLSI method; type: functional, organism-based; outline: as §4
[35] = system: Nakaseomyces glabratus; test: Antifungal activity against Candida glabrata ATCC 90030 at 68.3 uM after 48 hrs by CLSI method; type: functional, organism-based; outline: as §4

CN(C/C=C/C#CC(C)(C)C)Cc1cccc2ccccc12 [TERBINAFINE]
IC50 [1]: 45400 nM | IC50 [2]: 3100 nM | MIC [2]: 51.5 µM (≈ 15 µg/mL) | Activity [3]: inactive | Activity [4]: inactive | Activity [5]: inactive | IC50 [6]: > 68300 nM | IC50 [7]: > 68300 nM | IC50 [8]: 13700 nM | IC50 [9]: 2600 nM | IC50 [10]: 10800 nM | IC50 [11]: 1100 nM | MIC [11]: 4.3 µM (≈ 1.25 µg/mL) | Activity [12]: inactive | IC50 [13]: 5300 nM | IC50 [14]: 300 nM | MFC [14]: 8.6 µM (≈ 2.51 µg/mL) | MIC [14]: 2.1 µM (≈ 0.612 µg/mL) | Activity [15]: inactive | Activity [16]: inactive | IC50 [17]: 11200 nM | Activity [18]: inactive | IC50 [19]: 700 nM | MIC [19]: 2.1 µM (≈ 0.612 µg/mL) | IC50 [20]: 1000 nM | MIC [20]: 4.3 µM (≈ 1.25 µg/mL) | Activity [21]: inactive | IC50 [22]: 500 nM | MFC [22]: 1.1 µM (≈ 0.321 µg/mL) | MIC [22]: 1.1 µM (≈ 0.321 µg/mL) | Activity [23]: inactive | IC50 [24]: < 20 nM | MFC [24]: 0.27 µM (≈ 0.0787 µg/mL) | MIC [24]: 0.17 µM (≈ 0.0495 µg/mL) | Activity [25]: inactive | IC50 [26]: < 20 nM | MFC [26]: 0.13 µM (≈ 0.0379 µg/mL) | MIC [26]: 0.1 µM (≈ 0.0291 µg/mL) | IC50 [27]: 4200 nM | MIC [27]: 21.4 µM (≈ 6.24 µg/mL) | IC50 [28]: < 20 nM | MFC [28]: 0.27 µM (≈ 0.0787 µg/mL) | MIC [28]: 0.05 µM (≈ 0.0146 µg/mL) | Activity [29]: inactive | IC50 [30]: 400 nM | MFC [30]: 8.6 µM (≈ 2.51 µg/mL) | MIC [30]: 4.3 µM (≈ 1.25 µg/mL) | Activity [31]: inactive | IC50 [32]: 400 nM | MIC [32]: 42.9 µM (≈ 12.5 µg/mL) | Activity [33]: inactive | Activity [34]: inactive | Activity [35]: inactive
